These results are taken from ChEMBL document CHEMBL1156112, “Discovery of 3-(1H-indol-3-yl)-4-[2-(4-methylpiperazin-1-yl)quinazolin-4-yl]pyrrole-2,5-dione (AEB071), a potent and selective inhibitor of protein kinase C isotypes” (J Med Chem, 2009).

Data set [1] concerns the target Protein kinase C alpha type (Homo sapiens, UniProt P17252). As to the kind of experiment: Inhibition of PKCalpha by SPA.
Data set [2] can be described thus: Elimination half life in Lewis rat at 5 mg/kg, iv. It counts as ADME, organism-based. Details: dose 5 mg/kg, route intravenous. Particulars: in vivo, read-out: beta t1/2 (converted). An outline of the steps: (§1)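 Rats dosed either 5 mg/kg iv in 75% saline (0.9%)-25% PEG400 or 20 mg/kg po in 75% water-25% PEG400. OFA or Lewis rats were used depending on the compound. Values are averages of three animals. AUC is extrapolated to infinity. Oral bioavailability (F) comes from the po and iv exposures.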

Data set [3] is described as follows: Cmax in Lewis rat at 20 mg/kg, po. It counts as ADME, organism-based. Conditions: in vivo. Details: dose 20 mg/kg, route oral. An outline of the steps: as §1
Data set [4] can be described thus: Tmax in Lewis rat at 20 mg/kg, po. Conditions: in vivo. The arrangement: dose 20 mg/kg, route oral. Format: ADME, organism-based. An outline of the steps:
as §1

The target in data set [5] is Protein kinase C beta type (Homo sapiens, UniProt P05771). Put plainly: Inhibition of PKCbeta1 by SPA.
Protein kinase C beta type, sequence (P05771 whole entry): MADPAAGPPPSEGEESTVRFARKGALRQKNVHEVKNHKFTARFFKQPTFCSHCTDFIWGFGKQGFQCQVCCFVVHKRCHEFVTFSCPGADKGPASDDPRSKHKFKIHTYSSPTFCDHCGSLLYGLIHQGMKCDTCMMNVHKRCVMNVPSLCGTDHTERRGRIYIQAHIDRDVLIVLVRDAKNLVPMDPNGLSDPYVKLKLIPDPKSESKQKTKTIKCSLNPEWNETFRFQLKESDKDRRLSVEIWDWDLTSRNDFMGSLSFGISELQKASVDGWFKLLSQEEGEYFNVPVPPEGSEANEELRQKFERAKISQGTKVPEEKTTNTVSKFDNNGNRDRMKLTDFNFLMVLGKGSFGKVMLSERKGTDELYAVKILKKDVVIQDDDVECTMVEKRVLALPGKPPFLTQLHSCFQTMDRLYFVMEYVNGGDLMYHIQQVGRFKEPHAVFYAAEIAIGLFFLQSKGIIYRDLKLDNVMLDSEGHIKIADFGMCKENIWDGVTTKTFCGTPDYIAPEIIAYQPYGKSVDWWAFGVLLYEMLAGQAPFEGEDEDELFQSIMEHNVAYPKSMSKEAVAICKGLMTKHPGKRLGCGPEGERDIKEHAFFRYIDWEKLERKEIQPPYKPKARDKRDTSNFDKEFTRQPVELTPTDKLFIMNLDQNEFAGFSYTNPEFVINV
A short description of data set [6]: Oral bioavailability in Lewis rat at 20 mg/kg, po. Format: ADME, organism-based. Particulars: in vivo. An outline of the steps:
as §1

Data set [7] has as its target Protein kinase C delta type (Homo sapiens, UniProt Q05655). As to the kind of experiment: Inhibition of PKCdelta by SPA.
Data set [8] addresses Protein kinase C theta type (Homo sapiens, UniProt Q04759). Put plainly: Inhibition of PKCtheta by SPA.
Data set [9] can be described thus: Clearance in Lewis rat at 5 mg/kg, iv. Format: ADME, organism-based. Particulars: in vivo. Details: dose 5 mg/kg, route intravenous. An outline of the steps: as §1
Data set [10] can be described thus: AUC (0 to infinity) in Lewis rat at 20 mg/kg, po. It counts as ADME, organism-based. The arrangement: time infinity, dose 20 mg/kg, route oral. Particulars: plasma. The essentials: as §1
The nature of a further data set: cells. Conditions: Homo sapiens, Jurkat.
Data set [11] is described as follows: Volume of distribution at steady state in Lewis rat at 5 mg/kg, iv. It counts as ADME, organism-based. Details: dose 5 mg/kg, route intravenous. Conditions: in vivo, read-out: Vdss. An outline of the steps: as §1
The target of data set [12] is Protein kinase C eta type (Homo sapiens, UniProt P24723). As to the kind of experiment: Inhibition of PKCeta by SPA.
Protein kinase C eta type, sequence (P24723 whole entry): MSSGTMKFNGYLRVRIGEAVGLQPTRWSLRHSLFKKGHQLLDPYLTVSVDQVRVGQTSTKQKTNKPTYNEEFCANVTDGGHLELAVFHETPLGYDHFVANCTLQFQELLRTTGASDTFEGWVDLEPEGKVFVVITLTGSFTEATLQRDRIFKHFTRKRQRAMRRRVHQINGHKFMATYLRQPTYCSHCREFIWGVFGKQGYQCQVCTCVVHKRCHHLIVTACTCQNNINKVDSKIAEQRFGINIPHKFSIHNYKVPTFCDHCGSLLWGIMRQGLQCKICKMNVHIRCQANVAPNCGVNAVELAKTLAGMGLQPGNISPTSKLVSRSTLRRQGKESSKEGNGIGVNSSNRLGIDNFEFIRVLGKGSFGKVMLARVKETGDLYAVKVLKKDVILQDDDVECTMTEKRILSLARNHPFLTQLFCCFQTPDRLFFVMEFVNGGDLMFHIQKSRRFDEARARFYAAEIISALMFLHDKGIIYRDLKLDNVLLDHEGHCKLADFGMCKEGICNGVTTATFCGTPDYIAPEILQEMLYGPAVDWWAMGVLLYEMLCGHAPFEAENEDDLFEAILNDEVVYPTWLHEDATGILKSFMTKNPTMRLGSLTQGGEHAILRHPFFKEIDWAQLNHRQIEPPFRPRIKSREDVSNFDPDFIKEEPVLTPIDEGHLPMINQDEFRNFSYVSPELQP
The nature of data set [13]: AUC (0 to infinity) in Lewis rat at 5 mg/kg, iv. It counts as ADME, organism-based. Details: time infinity, dose 5 mg/kg, route intravenous. Particulars: plasma. An outline of the steps:
as §1

For data set [14], the target named is T1, Protein kinase C epsilon type (Homo sapiens, UniProt Q02156).
T1 sequence (Q02156 whole entry): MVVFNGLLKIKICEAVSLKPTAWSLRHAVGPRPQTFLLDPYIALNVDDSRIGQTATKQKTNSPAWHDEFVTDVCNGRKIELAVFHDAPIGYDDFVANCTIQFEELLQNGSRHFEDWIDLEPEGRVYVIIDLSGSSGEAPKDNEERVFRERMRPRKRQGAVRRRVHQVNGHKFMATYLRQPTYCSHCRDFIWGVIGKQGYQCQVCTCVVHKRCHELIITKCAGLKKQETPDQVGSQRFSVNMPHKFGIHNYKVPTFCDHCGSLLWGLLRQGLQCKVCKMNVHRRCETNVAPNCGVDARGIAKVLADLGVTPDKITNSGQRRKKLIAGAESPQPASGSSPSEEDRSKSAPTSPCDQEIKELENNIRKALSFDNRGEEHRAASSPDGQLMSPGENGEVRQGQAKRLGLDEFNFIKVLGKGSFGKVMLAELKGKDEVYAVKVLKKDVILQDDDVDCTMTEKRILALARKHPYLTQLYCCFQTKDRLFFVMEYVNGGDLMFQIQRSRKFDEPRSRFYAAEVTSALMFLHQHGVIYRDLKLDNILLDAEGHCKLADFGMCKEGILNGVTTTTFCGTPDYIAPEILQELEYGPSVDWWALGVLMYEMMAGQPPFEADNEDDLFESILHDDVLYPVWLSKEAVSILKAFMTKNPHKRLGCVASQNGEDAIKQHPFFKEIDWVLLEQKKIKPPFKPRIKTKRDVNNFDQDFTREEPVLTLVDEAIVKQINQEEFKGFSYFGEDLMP
As to the kind of experiment: Inhibition of PKCepsilon by SPA.

Data set [15] is described as follows: Dissociation constant, pKa of the compound. Format: physicochemical.
Data set [16] in a line: AUC (0 to infinity) in OFA rat at 20 mg/kg, po. It counts as ADME, organism-based. Particulars: plasma. Details: dose 20 mg/kg, route oral, time infinity. The essentials: as §1
Data set [17] is described as follows: Volume of distribution at steady state in OFA rat at 5 mg/kg, iv. It counts as ADME, organism-based. Details: dose 5 mg/kg, route intravenous. Conditions: in vivo, read-out: Vdss. The essentials: as §1
Data set [18] is described as follows: Oral bioavailability in OFA rat at 20 mg/kg, po. Conditions: in vivo. Format: ADME, organism-based. The essentials: as §1
Data set [19] can be described thus: Tmax in OFA rat at 20 mg/kg, po. Details: dose 20 mg/kg, route oral. Particulars: in vivo. Format: ADME, organism-based. The essentials: as §1
A short description of data set [20]: Clearance in OFA rat at 5 mg/kg, iv. Conditions: in vivo. Format: ADME, organism-based. Details: dose 5 mg/kg, route intravenous. The essentials:
as §1

Data set [21] in a line: Elimination half life in OFA rat at 5 mg/kg, iv. The arrangement: dose 5 mg/kg, route intravenous. Particulars: in vivo, read-out: beta t1/2 (converted). It counts as ADME, organism-based. An outline of the steps:
as §1

Data set [22] can be described thus: Cmax in OFA rat at 20 mg/kg, po. It counts as ADME, organism-based. The arrangement: dose 20 mg/kg, route oral. Conditions: in vivo. The essentials: as §1
Data set [23] can be described thus: AUC (0 to infinity) in OFA rat at 5 mg/kg, iv. Details: time infinity, dose 5 mg/kg, route intravenous. Conditions: plasma. It counts as ADME, organism-based. An outline of the steps: as §1

Protein kinase C delta type, sequence (Q05655 whole entry): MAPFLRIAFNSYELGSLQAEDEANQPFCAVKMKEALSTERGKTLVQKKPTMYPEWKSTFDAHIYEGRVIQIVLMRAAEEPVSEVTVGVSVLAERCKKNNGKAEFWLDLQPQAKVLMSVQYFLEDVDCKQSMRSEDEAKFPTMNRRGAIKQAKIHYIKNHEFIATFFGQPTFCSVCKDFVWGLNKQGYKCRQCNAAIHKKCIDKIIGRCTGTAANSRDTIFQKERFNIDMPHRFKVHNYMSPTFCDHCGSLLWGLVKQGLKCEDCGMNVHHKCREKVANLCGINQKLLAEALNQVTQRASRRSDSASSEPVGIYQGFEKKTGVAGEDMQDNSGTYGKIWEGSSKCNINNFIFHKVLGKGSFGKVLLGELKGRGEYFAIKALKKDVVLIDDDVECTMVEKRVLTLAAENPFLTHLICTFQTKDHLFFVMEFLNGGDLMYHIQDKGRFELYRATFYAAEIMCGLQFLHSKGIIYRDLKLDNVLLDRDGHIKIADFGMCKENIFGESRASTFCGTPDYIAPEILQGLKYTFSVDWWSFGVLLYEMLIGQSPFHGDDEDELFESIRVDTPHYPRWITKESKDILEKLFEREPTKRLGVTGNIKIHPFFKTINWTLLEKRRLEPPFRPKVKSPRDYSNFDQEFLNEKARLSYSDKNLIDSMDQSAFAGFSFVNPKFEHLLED
Protein kinase C theta type, sequence (Q04759 whole entry): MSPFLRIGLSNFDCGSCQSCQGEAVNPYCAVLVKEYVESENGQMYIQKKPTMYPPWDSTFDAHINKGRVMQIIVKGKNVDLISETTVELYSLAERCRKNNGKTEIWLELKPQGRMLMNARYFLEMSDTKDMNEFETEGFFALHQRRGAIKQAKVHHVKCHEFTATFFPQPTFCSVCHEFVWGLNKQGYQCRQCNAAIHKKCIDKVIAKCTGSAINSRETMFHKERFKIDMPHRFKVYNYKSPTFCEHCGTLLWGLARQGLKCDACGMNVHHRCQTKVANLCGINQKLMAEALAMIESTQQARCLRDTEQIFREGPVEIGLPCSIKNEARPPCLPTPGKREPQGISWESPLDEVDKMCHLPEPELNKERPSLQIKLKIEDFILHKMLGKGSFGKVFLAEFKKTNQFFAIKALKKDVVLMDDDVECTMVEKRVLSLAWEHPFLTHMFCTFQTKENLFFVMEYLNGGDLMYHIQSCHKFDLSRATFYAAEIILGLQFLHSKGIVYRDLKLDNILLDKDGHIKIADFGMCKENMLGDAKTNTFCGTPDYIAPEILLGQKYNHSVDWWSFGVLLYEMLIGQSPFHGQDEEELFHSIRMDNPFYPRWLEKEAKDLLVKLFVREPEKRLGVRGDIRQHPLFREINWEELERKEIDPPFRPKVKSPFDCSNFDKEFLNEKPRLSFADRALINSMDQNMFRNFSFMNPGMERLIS

In general, IC50 refers to the concentration needed to halve the response being measured. Higher therefore signals weaker potency. As a reminder, the Cmax is the maximum level reached in the sampled fluid or tissue. The Tmax is the time from dosing to the highest level. One may read the bioavailability as dose-corrected exposure relative to a reference, in per cent. Higher therefore signals much systemic uptake. In general, clearance refers to the volume of plasma or blood freed of the substance per unit of time. Higher therefore signals a high capacity for elimination. The term AUC(0-inf) denotes the area under the concentration-time curve extrapolated to infinity. Low values mean low exposure, high ones high exposure. As for `CN1CCN(c2cc(C3=C(c4c[nH]c5ccccc45)C(=O)NC3=O)c3ccccc3c2)CC1`, the IC50 worked out at 0.9 nM in [1]; 1.8 nM in data set [5]; 7.3 nM in data set [7]; 4.8 nM in data set [8]; 50 nM in “cells”; 25 nM in [12]. In data set [14], the IC50 is 19 nM. Moreover, the half-life in [2] was 4.5 h. Also, the concentration in data set [3] peaked (Cmax) at 242 ng/mL. The Tmax in data set [4] is 2 h. This compound also came in with a bioavailability in data set [6] of 12%. For the same compound, in data set [9], the clearance came to 19.3 mL/min/kg. In addition, the total exposure AUC(0-inf) in data set [10] came out at 1990 ng·h/mL; in data set [13] it was 4320 ng·h/mL. Besides, the Vd in data set [11] amounted to 12 L/kg.
For the compound `CN(C)CCCn1cc(C2=C(c3csc4ccccc34)C(=O)NC2=O)c2ccccc21`, the IC50 worked out at 73 nM in [1]; 47 nM in data set [5]; 183 nM in [7]; 255 nM in [8]; 293 nM in data set [12]; 285 nM in [14].
In general, pKa refers to the negative logarithm of the acid dissociation constant. A lower pKa goes with a group that gives up its proton readily. `CN1CCN(c2cccc(C3=C(c4c[nH]c5ccccc45)C(=O)NC3=O)c2)CC1`: the IC50 in data set [1] was 7.1 nM; in data set [5] it was 36 nM; in data set [7], 97 nM; in [8], 76 nM; in the data set “cells”, 277 nM; in data set [12] it was 36 nM. The same compound displayed an IC50 in data set [14] of 59 nM. This compound came in with a pKa in data set [15] of 7.5.
In the case of `CN(C)CCCn1cc(C2=C(c3cccc4ccccc34)C(=O)NC2=O)c2ccccc21`, the IC50 is 98 nM in data set [1]; 60 nM in [5]; 207 nM in data set [7]; 165 nM in data set [8]; 349 nM in data set [12]; more than 315 nM in data set [14].
Turning to `CN(C)CCCn1cc(C2=C(c3c[nH]c4ccccc34)C(=O)NC2=O)c2ccccc21` [GF-109203], the IC50 is 2.3 nM in [1]; 1.6 nM in [5]; 8.7 nM in data set [7]; 6.7 nM in data set [8]; 10 nM in [12]; 6.6 nM in data set [14].
For `O=C1NC(=O)C(c2c[nH]c3ccccc23)=C1c1nc(N2CCOCC2)nc2ccccc12`, the IC50 was 1500 nM in [1]; 1270 nM in [5]; 794 nM in data set [7]; 1380 nM in data set [8]; more than 3700 nM in “cells”; 2540 nM in data set [12]. Moreover, in [14], the IC50 was 1820 nM.
As to `CN(C)CCCn1cc(C2=C(c3n[nH]c4ccccc34)C(=O)NC2=O)c2ccccc21`, the 50% inhibitory concentration (IC50) in [1], in [5], in data set [7], in data set [8], in data set [12] and in data set [14] was more than 315 nM throughout.
As for `CN(C)CCOc1cc(C2=C(c3c[nH]c4ccccc34)C(=O)NC2=O)c2ccccc2c1`, the AUC(0-inf) is 154 ng·h/mL in data set [16] and 2690 ng·h/mL in data set [23]. The half-maximal inhibitory concentration (IC50) in data set [1] was 2.2 nM; in data set [5], 2.1 nM; in [7], 4.4 nM; in data set [8] it was 3.3 nM; in “cells”, 69 nM; in [12], 11 nM. The IC50 in [14] is 5.5 nM. Besides, in data set [17], the Vd stood at 48.2 L/kg. This compound showed a bioavailability in data set [18] of 1%. In addition, the Tmax in data set [19] is 0.5 h. Besides, the clearance in data set [20] came to 30.9 mL/min/kg. Besides, the half-life in data set [21] is 20.6 h. The compound further gave a maximum concentration (Cmax) in data set [22] of 16.2 ng/mL.
For `CN(C)CCOc1cccc(C2=C(c3c[nH]c4ccccc34)C(=O)NC2=O)c1`, the IC50 is 15 nM in [1]; 58 nM in data set [5]; 47 nM in data set [7]; 52 nM in data set [8]; 668 nM in “cells”; 47 nM in data set [12]. Moreover, in data set [14], the midpoint of inhibition, the IC50, lay at 29 nM.
